Assay [1] has as its target T1, Angiotensin-converting enzyme (Rattus norvegicus, UniProt P47820).
T1 sequence (P47820 whole entry): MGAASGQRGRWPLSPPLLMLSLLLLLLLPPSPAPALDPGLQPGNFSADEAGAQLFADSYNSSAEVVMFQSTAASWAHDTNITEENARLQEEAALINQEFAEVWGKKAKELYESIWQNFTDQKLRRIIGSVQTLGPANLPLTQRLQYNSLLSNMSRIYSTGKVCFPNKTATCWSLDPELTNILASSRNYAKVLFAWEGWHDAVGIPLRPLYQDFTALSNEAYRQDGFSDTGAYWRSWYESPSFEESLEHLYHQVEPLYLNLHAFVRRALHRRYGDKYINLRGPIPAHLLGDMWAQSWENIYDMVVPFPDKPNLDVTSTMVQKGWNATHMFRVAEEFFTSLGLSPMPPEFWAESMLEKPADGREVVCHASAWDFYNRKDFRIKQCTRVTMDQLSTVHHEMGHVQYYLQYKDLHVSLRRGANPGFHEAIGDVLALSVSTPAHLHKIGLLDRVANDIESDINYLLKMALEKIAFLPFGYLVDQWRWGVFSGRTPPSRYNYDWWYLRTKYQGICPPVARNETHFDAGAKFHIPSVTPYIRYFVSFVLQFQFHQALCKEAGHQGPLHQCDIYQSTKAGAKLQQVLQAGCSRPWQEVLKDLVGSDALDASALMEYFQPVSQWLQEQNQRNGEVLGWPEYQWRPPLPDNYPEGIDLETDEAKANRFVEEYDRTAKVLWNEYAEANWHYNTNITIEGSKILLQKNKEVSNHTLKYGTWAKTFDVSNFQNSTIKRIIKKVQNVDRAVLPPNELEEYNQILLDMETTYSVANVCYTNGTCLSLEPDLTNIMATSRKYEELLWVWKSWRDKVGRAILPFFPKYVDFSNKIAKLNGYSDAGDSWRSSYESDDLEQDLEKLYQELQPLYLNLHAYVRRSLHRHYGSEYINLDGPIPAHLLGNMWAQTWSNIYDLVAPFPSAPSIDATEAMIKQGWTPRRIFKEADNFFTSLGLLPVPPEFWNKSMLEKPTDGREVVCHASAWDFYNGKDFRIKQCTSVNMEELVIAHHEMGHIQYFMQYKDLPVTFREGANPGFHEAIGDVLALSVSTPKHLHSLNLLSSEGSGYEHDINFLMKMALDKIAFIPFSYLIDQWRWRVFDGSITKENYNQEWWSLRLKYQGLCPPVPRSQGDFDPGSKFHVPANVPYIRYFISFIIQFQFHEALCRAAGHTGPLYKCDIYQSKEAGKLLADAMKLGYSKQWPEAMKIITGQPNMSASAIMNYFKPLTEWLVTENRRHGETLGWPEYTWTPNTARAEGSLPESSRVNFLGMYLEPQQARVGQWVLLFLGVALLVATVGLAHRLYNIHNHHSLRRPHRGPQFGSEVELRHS
As to the kind of experiment: Inhibition of Angiotensin I converting enzyme in rat.

The subject of assay [2] is Rattus norvegicus. As to the kind of experiment: Percent inhibition of angiotensin I (AI) pressor response after intravenous administration (dose of 0.05 mg/kg)to conscious normotensive rats. The assay is classed as functional. In outline:
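Angiotensin I pressor response measured in conscious normotensive rats, 15 min after intravenous dosing of test compound; value is percent inhibition of the pressor response.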

Assay [3] concerns Rattus norvegicus. As to the kind of experiment: Percent inhibition of angiotensin I (AI) pressor response after oral administration (dose of 1.0 mg/kg) to conscious normotensive rats. The assay is classed as functional. In outline:
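Angiotensin I pressor response measured in conscious normotensive rats, 1 h after oral dosing of test compound; value is percent inhibition of the pressor response.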

Assay [4] relates to Rattus norvegicus. As to the kind of experiment: The maximal change in blood pressure recorded during the 4-day test period in spontaneously hypertensive rats (SHR) after oral administration. The assay is classed as functional.

On to `O=C(O)CN1C(=O)[C@@H](N[C@H](CCc2ccccc2)C(=O)O)CSc2ccccc21`, for which, in assay [1], the IC50 was 240 nM.

The molecule `O=C(O)CN1C(=O)[C@@H](N[C@@H](CCc2ccccc2)C(=O)O)CSc2ccccc21` returned a concentration for half-maximal inhibition (IC50) in assay [1] of 2.9 nM.

Take `O=C(O)CN1C(=O)[C@@H](NC(CCc2ccccc2)C(=O)O)CS(=O)(=O)c2ccccc21` (stereo partly specified): the IC50 in assay [1] was 2900 nM.

As for `O=C(O)CN1C(=O)[C@@H](NC(CCc2ccccc2)C(=O)O)C[S+]([O-])c2ccccc21` (stereo partly specified), the IC50 in assay [1] turned out to be 5.9 nM.

`CCOC(=O)C(CCc1ccccc1)NC1CSc2ccccc2N(CC(=O)O)C1=O.Cl` (stereo in doubt; 14c) gave an IC50 in assay [1] of 2200 nM. This molecule also showed an inhibition in vivo at 0.05 mg/kg with Rattus norvegicus [2] of 75%. For the same molecule, the inhibition in vivo at 1 mg/kg in the assay on Rattus norvegicus [3] was determined as 39%. Besides, in the assay on Rattus norvegicus [4], the “Max delta BP” value is -35 mmHg.

In assay [1], `O=C(O)CN1C(=O)[C@@H](NC(CCc2ccccc2)C(=O)O)CCc2ccccc21` (stereo partly specified) yielded a 50% inhibitory concentration (IC50) of 1.7 nM.

As to `CCOC(=O)C(CCc1ccccc1)N[C@H]1CSc2ccccc2N(CC(=O)O)C1=O` (stereo partly specified), it took 8000 nM to reach half-maximal inhibition in assay [1] (IC50).

In assay [1], `CCOC(=O)CN1C(=O)[C@@H](NC(CCc2ccccc2)C(=O)OCC)CCc2ccccc21` (stereo partly specified) registered a half-maximal inhibitory concentration (IC50) of 430 nM. Besides, the inhibition in vivo at 0.05 mg/kg in the assay on Rattus norvegicus [2] turned out to be 77%. The same molecule returned an inhibition in vivo at 1 mg/kg in the assay on Rattus norvegicus [3] of 88%. Also, the “Max delta BP” value with Rattus norvegicus [4] is -76 mmHg.

Molecule `CCOC(=O)C(CCc1ccccc1)NC1CSc2ccccc2N(CC(=O)O)C1=O` (stereo in doubt; 14a) gave an IC50 in assay [1] of 860 nM.

In the case of `O=C(O)CN1C(=O)[C@@H](NC(CCc2ccccc2)C(=O)O)CSc2ccccc21` (stereo partly specified), the IC50 in assay [1] stood at 9.8 nM.

The IC50 is the concentration at which inhibition is half-maximal. Higher therefore signals weaker potency in that assay. Usually inhibition in vivo stands for the drop in the measured response relative to a control, in per cent. Low values mean a response near the control, high ones a response far below the control.

For the origin of these results see ChEMBL document CHEMBL1123100, “Angiotensin converting enzyme inhibitors: 1,5-benzothiazepine derivatives” (J Med Chem, 1985).
